NPY-Y2 PAM-ag: NPY-Y2 potentiators or agonists, primary screen, cell-based. cells expressing NPY-Y2, potentiator/agonist read-out. activation, % at 3.6 µM. 220,000 compounds, 0.45% hits; in the data active = activation above about 27%;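 also: cells stimulated with NPY near EC25 plus isoproterenol at EC100; 0% = vehicle plus submaximal agonist and 100% = vehicle plus saturating agonist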
Target sequence (P49146 whole entry, looked up): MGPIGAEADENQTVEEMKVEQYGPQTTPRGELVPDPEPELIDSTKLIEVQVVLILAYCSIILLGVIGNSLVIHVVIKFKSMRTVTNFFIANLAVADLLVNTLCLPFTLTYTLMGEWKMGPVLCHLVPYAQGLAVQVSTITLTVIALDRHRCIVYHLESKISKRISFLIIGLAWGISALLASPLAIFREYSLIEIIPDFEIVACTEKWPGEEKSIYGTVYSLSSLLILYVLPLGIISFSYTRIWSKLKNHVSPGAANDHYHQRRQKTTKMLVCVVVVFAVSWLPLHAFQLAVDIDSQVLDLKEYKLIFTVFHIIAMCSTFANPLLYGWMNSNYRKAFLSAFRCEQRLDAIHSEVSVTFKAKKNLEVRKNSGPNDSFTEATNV
NPY-Y1 PAM-ag: NPY-Y1 receptor potentiators or agonists, primary screen, cell-based; AID 1304, 2008; activation, % at 3.6 µM; NPY-Y1 expressing cells, potentiator/agonist activation; 220,000 compounds, 0.37% hits; in the data active = activation above about 33%, passing the limit was not always enough;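 also: cells stimulated with NPY at EC10 then isoproterenol at EC100; 0% = low agonist plus stimulus and 100% = saturating agonist plus stimulus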
NPY-Y2 antag: NPY-Y2 receptor antagonists, primary screen, cell-based; Neuropeptide Y receptor type 2 (Homo sapiens), P49146; NPY-Y2 expressing cells, antagonist mode; inhibition, % at 2.7 µM; 140,000 compounds, 0.99% hits;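 also: 0% = vehicle with agonist challenge and 100% = reference antagonist with challenge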
Tb hexokinase: Trypanosoma brucei hexokinase 1 inhibitors, primary screen, biochemical, G6PDH-coupled NADH absorbance, MLSCN library; hexokinase 1 [Trypanosoma brucei]; recombinant TbHK1, G6PDH-coupled NADH A340; inhibition, % at 10 µM; 220,000 compounds, 0.11% hits; AID 1430, 2008;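 active = inhibition of 50% or more in the single-dose primary screen; inactive = inhibition below 50%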
m-calpain inh: inhibitors of pig calpain II, primary screen, biochemical, fluorogenic peptide substrate, 1536-well | purified calpain II, 30 min | inhibition, % at 16 µM | 220,000 compounds, 0.37% hits | AID 1236, 2008;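 active = inhibition above about 50%, limit read from the data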
NPY Y1 blocker: NPY-Y1 receptor antagonists, primary screen, cell-based; inhibition, % at 3.6 µM; 200,000 compounds, 1% hits; Neuropeptide Y receptor type 1 (Homo sapiens), P25929; HEK293-CNG Y1 cells, membrane potential fluorescence; NPY at EC95, then isoproterenol;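 active = inhibition above the campaign mean inhibition of all tested compounds plus 3 SD, cut at about 20% in these data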;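 also: 0% = DMSO wells given NPY plus isoproterenol and 100% = isoproterenol alone without NPY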
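Test system: HEK293 cells co-expressing NPY Y1 receptor and cyclic-nucleotide gated channel; Also added: NPY (25 nM), isoproterenol (1 µM), Ro 20-1724 (25 µM); Compound dosing: one concentration, 3.6 µM, in 0.4% DMSO; Timing: dye 3 h, compound 60 min room temperature, stimulation 45 min; Technique: Membrane-potential fluorescent dye readout.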
NPY-Y1 ant conf: NPY-Y1 receptor antagonists, retest of hits, confirmation, HEK293-CNG cells, membrane potential fluorescence, triplicate. shares compounds with NPY Y1 blocker. cAMP; NPY challenge against isoproterenol-raised cAMP. inhibition, % at 3.6 µM. 1,200 compounds, 21% hits; in the data active = inhibition above about 20%;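 also: 0% = vehicle with agonist plus stimulus and 100% = stimulus alone without agonist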
NPY-Y2 antag ct: NPY-Y2 receptor antagonists, selectivity check, confirmation, counter-screen for NPY-Y1 antagonist project, HEK293-CNG cells, membrane potential fluorescence, triplicate; inhibition, % at 3.6 µM; AID 1255, 2008; 1,200 compounds, 28% hits; shares compounds with NPY Y1 blocker; antagonism; cells given NPY, then isoproterenol;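 also: 0% = DMSO with agonist challenge and 100% = reference antagonist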
Numbers without * were called inactive; . = not tested or not shown. Shown are actives, neighbours in structure and some others; about 2.3% of the full set was active somewhere. Rule as the data show it, unless noted: active = inhibition above about 17%; inactive = the rest.

SMILES	NPY-Y2 PAM-ag	NPY-Y1 PAM-ag	NPY-Y2 antag	Tb hexokinase	m-calpain inh	NPY Y1 blocker	NPY-Y1 ant conf	NPY-Y2 antag ct
O=C(Nc1ccc(F)cc1F)c1sccc1SCc1cccc(C(F)(F)F)c1	-21.8	-32.1	7.0	5.1	-17.2	47.7*	22.6*	17.1*
Cc1ccc(NC(=S)N/N=C/c2ccc(OCCC(C)C)cc2)c(C)c1	-11.4	-13.7	7.2	-1.4	2.6	21.1*	10.6	6.9
N#Cc1nc(-c2ccc(F)cc2)oc1NCc1cccc2c1OCO2	-9.2	-24.8	14.8	0.0	-9.0	21.5*	15.9	15.1
CC(C)(C)n1nnnc1C(c1cccs1)N(Cc1cccnc1)Cc1ccco1 (configuration not stated)	1.7	9.5	4.5	-5.1	12.6	9.5	.	.
Cc1cccc(C(=O)Nc2cccc(OC(=O)c3cccc(C)c3)c2)c1	-23.6	-2.8	17.0	6.7	11.6	27.4*	17.2	11.2
CS(=O)(=O)c1nc(-c2ccco2)cc(C(F)(F)F)n1	-6.3	-57.4	7.7	-53.5	-31.6	24.3*	10.9	46.3*
Cc1ccc(NC(=O)N[C@H](C(=O)O)C(C)C)c(C)c1	-24.0	-7.8	.	9.0	-2.9	.	.	.
CCc1ccc(CNCc2ccc(OCC(O)CN(C)Cc3ccccc3)cc2)nc1 (configuration not stated)	-18.7	-7.4	.	9.6	-16.6	26.3*	17.1	26.9*
Cc1cc(C)c(C#N)c(SCC(=O)c2cc(C)n(CCc3ccccc3)c2C)n1	3.5	-10.5	0.7	4.0	2.7	23.6*	9.6	11.3
O=C(COC(=O)CCC(=O)c1ccc2c(c1)OCCO2)NCc1ccc2c(c1)OCO2	-12.5	-27.5	6.6	0.4	16.4	21.1*	12.1	9.5
CCC1(C(=O)c2ccccc2)C(c2ccc([N+](=O)[O-])cc2)C1(C(=O)OC)C(=O)OC (configuration not stated)	-7.6	-34.2	9.4	13.7	27.3	21.6*	6.5	4.3
CCCCC12CN3CC(C)(CN(C1)C31C(=O)N(C)c3ccc(C)cc31)C2=O (configuration not stated)	11.4	-6.6	3.5	-4.3	-11.8	20.8*	1.5	8.5
Cc1csc(NC(=O)c2cc(-c3ccco3)nc3ccccc23)n1	-15.2	-1.4	3.0	-3.2	-137.5	1.8	.	.
O=[N+]([O-])c1ccc(C2CCCC/C2=N\OCc2cccc(F)c2)c([N+](=O)[O-])c1 (configuration not stated)	-12.1	-37.4	0.3	4.5	21.3	30.7*	11.3	11.3
COc1cccc(NC(=O)CN2CCN(c3ccccc3F)CC2)c1	-14.6	-36.4	5.9	-0.1	-20.7	21.7*	6.1	5.9
CCN(CC)CC(=O)Nc1cccc2c1C(=O)c1ccccc1C2=O	-2.3	22.4	.	-6.7	-6.9	1.4	.	.
CN1CCN(c2nc(-c3cccnc3)nc3scc(-c4ccccc4)c23)CC1	-23.2	-38.5	.	-16.0	-43.2	27.5*	7.4	13.0
O=C(NC(=S)Nc1cccc(C(F)(F)F)c1)c1csnn1	-6.7	-6.9	.	-5.4	13.7	0.6	.	.
CC1CCCC(NC(=O)COC(=O)CCc2ccccc2)C1C (configuration not stated)	-7.0	-13.5	.	2.9	7.3	8.9	.	.
O=C(CCN1C(=O)C2C3CCC(C3)C2C1=O)OCC(=O)c1cccc([N+](=O)[O-])c1 (configuration not stated)	-6.0	8.5	1.4	17.3	-6.1	3.8	.	.
COc1ccc(C2Nc3ccccc3C(=O)N2Cc2ccccc2)cc1COc1ccccn1 (configuration not stated)	-17.4	-4.5	14.5	-2.4	-432.8	35.8*	4.4	6.1
COCc1cc(=O)[nH]c(/N=C(\N)Nc2cccc(Cl)c2)n1	-5.8	9.3	.	2.2	19.5	-2.0	.	.
Cc1nnc(SCC(=O)c2ccc(C(C)C)cc2)s1	6.3	-8.7	.	4.7	31.2	5.2	.	.

Screening results deposited in PubChem by several laboratories.
